Test results taken from article PMC8915966 (Proceedings of the National Academy of Sciences of the …, 2022).
One block for each substance: values may come before it. Where no end group is shown, it is not given here.

Experiments:
[1] = biological target: TLR4/MD-2 complex (human) (UniProt O00206); assay: SPR
[2] = test system: FITC-LPS binding to RAW 264.7 cells; assay: Flow cytometry of FITC-LPS binding to RAW 264.7 cells; format: cell-based; conditions: posttreatment with 40 μM peptide, FITC-LPS 40 μg/mL, 30 min, 4 °C; MFI
In short: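 RAW 264.7 cells (10⁶) were exposed under serum-free conditions at 4 °C for 30 min to test compound (40 μM) or FITC-labelled E. coli O55:B5 LPS (40 μg/mL), given before or after the other. Cells were PBS-washed and surface fluorescence was read by flow cytometry as MFI (%). Three independent experiments, mean ± SEM, one-way ANOVA with Dunnett's test.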

RAW 264.7 cells = assay: Cytotoxicity, WST-8 assay; format: cell-based; conditions: 24 h
ICR mice = assay: In vivo toxicity; conditions: for kidney histology, in words: 20 mg/kg, two doses for 3 d, hematoxylin and eosin
In short: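 Female ICR mice, n = 5 per group, received test compound i.p. at a low (5 mg/kg/day for 5 d) or high (20 mg/kg twice per day for 3 d) regimen. Serum creatinine, AST and ALT were measured and compared with controls by one-way ANOVA with Dunnett's test; mean ± SEM.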

[3] = test system: E. coli K1-infected ICR mice; assay: E. coli K1 sepsis mouse model; format: in vivo
TLR4 [4] = conditions: read-out: binding affinity of LPS to TLR4; cited from earlier work
MD-2 [5] = conditions: read-out: binding affinity of LPS to MD-2; cited from earlier work
TLR4/MD-2 = TLR4/MD-2 (Homo sapiens, UniProt O00206+Q9Y6Y9); assay: SPR binding to TLR4/MD-2 complex
TLR4 [6] = biological target: TLR4 (Homo sapiens, UniProt O00206); assay: SPR binding to TLR4
MD-2 [7] = biological target: T1, MD-2 (Homo sapiens, UniProt Q9Y6Y9); assay: SPR binding to MD-2
T1 sequence (Q9Y6Y9 19-160): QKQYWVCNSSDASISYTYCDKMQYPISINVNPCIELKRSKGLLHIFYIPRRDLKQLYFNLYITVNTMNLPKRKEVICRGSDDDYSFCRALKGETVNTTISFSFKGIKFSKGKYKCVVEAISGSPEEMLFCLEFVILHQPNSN

[8] = 20 mg/kg i.p. twice per day for 3 d, ICR mice, n = 5
[9] = 1 mg/kg i.p., E. coli K1 5 × 10^6 CFU/mouse, serum

TLR4/MD-2, sequence (O00206 24-631 limits assumed): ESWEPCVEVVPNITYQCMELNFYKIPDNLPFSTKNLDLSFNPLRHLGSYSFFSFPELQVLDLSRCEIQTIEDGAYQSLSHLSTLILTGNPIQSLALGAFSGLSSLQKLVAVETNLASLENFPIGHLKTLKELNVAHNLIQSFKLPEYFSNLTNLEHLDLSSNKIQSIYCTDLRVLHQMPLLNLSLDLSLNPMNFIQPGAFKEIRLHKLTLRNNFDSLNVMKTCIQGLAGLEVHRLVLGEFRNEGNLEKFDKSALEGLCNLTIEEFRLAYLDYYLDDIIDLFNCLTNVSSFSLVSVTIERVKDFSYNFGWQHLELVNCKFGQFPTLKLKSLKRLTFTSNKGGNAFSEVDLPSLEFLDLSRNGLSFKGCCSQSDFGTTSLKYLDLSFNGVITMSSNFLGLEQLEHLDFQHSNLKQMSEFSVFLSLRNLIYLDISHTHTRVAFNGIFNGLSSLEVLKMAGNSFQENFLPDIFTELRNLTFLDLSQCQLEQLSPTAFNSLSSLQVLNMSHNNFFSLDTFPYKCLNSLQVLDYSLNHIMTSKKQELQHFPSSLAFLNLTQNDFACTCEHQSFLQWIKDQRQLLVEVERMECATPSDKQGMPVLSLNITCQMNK
TLR4/MD-2, sequence (Q9Y6Y9 17-160 limits assumed): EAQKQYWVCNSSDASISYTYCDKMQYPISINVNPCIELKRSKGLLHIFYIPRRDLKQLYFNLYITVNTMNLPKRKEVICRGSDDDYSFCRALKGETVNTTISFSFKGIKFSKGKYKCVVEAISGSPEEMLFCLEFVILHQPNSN
TLR4/MD-2 complex (human), sequence (O00206 24-839, one chain of several): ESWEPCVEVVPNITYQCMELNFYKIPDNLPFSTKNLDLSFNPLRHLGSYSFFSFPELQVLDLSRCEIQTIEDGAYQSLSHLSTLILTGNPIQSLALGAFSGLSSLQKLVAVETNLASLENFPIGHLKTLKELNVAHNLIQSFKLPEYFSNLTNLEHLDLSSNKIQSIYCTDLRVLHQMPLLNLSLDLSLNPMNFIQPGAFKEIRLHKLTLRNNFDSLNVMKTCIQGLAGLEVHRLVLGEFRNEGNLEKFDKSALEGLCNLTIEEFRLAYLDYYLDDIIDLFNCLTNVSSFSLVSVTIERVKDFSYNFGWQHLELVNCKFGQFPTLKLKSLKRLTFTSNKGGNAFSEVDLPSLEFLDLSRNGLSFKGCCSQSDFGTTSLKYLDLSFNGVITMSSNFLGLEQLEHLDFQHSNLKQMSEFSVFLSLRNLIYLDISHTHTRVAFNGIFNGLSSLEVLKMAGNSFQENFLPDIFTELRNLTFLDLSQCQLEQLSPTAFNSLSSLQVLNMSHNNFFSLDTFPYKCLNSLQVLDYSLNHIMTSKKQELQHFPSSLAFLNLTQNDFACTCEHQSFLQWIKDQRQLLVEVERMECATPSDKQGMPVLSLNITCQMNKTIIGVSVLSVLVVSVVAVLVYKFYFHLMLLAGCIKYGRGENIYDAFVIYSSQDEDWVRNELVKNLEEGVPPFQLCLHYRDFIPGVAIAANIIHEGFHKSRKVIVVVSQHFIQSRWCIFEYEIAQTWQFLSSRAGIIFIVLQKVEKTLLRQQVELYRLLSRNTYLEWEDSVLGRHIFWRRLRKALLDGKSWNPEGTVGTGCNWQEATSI
TLR4 (Homo sapiens, UniProt O00206), sequence (O00206 24-839): as the sequence (O00206 24-839, one chain of several) above

- fold lower affinity compared to papiliocin [1]: 100 fold
Substance: papiliocin G23P (peptide)

Substance: Polymyxin B [PMB]
- competitive displacement of prebound LPS on RAW 264.7 cells [2]: no competitive impact
- cell survival rate (RAW 264.7 cells; 50 μM peptide): 30.6%
- cell survival rate (RAW 264.7 cells; 100 μM peptide): 15.5%
- elevation of blood urea nitrogen (BUN) level (ICR mice; [8]): 26.6%
- elevation of serum creatinine level (ICR mice; [8]): 37.1%
- increase of ALT level (ICR mice; [8]): 30.6%
- increase of AST level (ICR mice; [8]): 17.8%
- kidney histology, in words (ICR mice): notable kidney damage
- reduction of endotoxin levels ([3]; 1 mg/kg i.p., E. coli K1 5 × 10^6 CFU/mouse, 16 h later, n = 5): 34.6%
- ALT level reduced to [3, 9]: 19.4%
- AST level reduced to [3, 9]: 25.7%
- BUN level reduced to [3, 9]: 16.7%
- serum and lung tissue levels of TNF-α and IL-6, in words ([3]; 1 mg/kg, compared to E. coli K1–infected control mice, ELISA): significantly reduced
- lung tissue histology, in words ([3]; 1 mg/kg, hematoxylin and eosin, neutrophil infiltration): significantly protected against lung damage

Substance: lipopolysaccharide [LPS]
- Kd (TLR4 [4]): 14.1 µM
- Kd (MD-2 [5]): 8.7 µM

Substance: papiliocin (peptide)
- koff [1]: 0.0141 s⁻¹
- kon [1]: 3850 M⁻¹ s⁻¹

- fold lower affinity compared to papiliocin [1]: 10 fold
Substance: papiliocin P24G (peptide)

Substance: RWKIFKKIEKVGRNVRDGIIKAGPAVAVVGQAATVVK-NH2 [Papiliocin]
- Kd (TLR4/MD-2): 3.7 µM
- kon (TLR4/MD-2; read-out: association rate, TLR4/MD-2 complex): 3850 M⁻¹ s⁻¹
- koff (TLR4/MD-2; read-out: dissociation rate, TLR4/MD-2 complex): 0.0141 s⁻¹
- Kd (TLR4 [6]): 0.41 µM
- Kd (MD-2 [7]): 1.1 µM
- cell survival rate (RAW 264.7 cells; 50 μM peptide): 100%
- cell survival rate (RAW 264.7 cells; 100 μM peptide): 78.0%
- change in creatinine level compared to the control, in words (ICR mice; 5 mg/kg/day for 5 d and 20 mg/kg twice per day for 3 d, i.p.): neither lower dose of PMB nor any dose of papiliocin induced any aberrant changes in creatine level
- kidney histology, in words (ICR mice): did not show any signs of morphology changes in the kidneys
